One experiment addresses T1, fMet-Leu-Phe receptor (Homo sapiens, UniProt P21462).
T1 sequence (P21462 whole entry): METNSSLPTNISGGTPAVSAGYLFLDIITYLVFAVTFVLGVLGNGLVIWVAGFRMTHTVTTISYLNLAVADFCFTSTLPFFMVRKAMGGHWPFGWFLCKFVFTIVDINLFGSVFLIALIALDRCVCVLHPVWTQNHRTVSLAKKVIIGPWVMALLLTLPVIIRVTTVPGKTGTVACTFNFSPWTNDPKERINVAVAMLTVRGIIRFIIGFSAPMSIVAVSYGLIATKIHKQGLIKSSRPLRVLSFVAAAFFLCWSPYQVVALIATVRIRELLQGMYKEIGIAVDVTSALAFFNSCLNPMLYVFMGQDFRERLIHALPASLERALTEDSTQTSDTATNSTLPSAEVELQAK
The experiment in a line: Agonist activity at human FPR1 expressed in HEK 293 cells co-expressing Galpha15 measured every 1.5 sec for 80 sec by Fluo-4 NW staining based scanning fluorometric method. It is filed as cell-based, HEK293.

The target of experiment [1] is T2, N-formyl peptide receptor 2 (Homo sapiens, UniProt P25090).
T2 sequence (P25090 whole entry): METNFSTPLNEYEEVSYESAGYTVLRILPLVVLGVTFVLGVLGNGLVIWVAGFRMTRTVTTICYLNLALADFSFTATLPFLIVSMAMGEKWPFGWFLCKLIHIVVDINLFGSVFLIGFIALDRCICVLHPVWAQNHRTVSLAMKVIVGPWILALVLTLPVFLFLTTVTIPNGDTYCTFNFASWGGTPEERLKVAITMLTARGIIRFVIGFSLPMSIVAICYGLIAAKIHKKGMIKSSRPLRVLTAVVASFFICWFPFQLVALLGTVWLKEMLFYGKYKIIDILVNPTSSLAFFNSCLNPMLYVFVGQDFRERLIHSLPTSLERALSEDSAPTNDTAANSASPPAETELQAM
The experiment in a line: Agonist activity at human FPR2 expressed in HEK 293 cells co-expressing Galpha15 measured every 1.5 sec for 80 sec by Fluo-4 NW staining based scanning fluorometric method. It is filed as cell-based, HEK293. Put shortly: (§1)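 HEK293 cells were transiently co-transfected with FPR plus Gα15 (Lipofectamine 2000), then reseeded after 24 h on poly-D-lysine plates and grown one more day. Cells were loaded with Fluo-4 NW for 45 min at 37°C. Compound was added and fluorescence (ex 485/em 525 nm) read for 80 s at 1.5 s intervals. Response = maximal peak minus basal.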

Experiment [2] deals with T3, Formyl peptide receptor 2 (Mus musculus, UniProt O88536).
T3 sequence (O88536 whole entry): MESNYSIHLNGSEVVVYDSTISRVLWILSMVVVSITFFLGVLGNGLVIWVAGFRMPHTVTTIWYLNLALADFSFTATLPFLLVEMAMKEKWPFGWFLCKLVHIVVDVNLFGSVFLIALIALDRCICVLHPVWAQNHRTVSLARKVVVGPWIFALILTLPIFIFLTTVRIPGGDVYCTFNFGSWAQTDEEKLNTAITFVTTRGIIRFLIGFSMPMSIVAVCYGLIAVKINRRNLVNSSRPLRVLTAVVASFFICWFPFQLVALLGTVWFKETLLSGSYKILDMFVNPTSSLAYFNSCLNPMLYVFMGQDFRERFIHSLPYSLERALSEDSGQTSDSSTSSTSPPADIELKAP
Kind of experiment: Agonist activity at mouse FPR2 expressed in HEK 293 cells co-expressing Galpha15 measured every 1.5 sec for 80 sec by Fluo-4 NW staining based scanning fluorometric method. The format is cell-based, HEK293. The method in brief:
as §1

Experiment [3] can be described thus: In vivo […] in mouse assessed as reduction in LPS-induced neutrophil infiltration in BALF cells at 1 mg/kg, po relative to control. It is filed as functional. Put shortly: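 Mice were given LPS and dosed orally at 1 mg/kg. Neutrophils in BALF were counted, and percent inhibition was calculated.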
The next experiment addresses Cytochrome P450 3A4 (Homo sapiens, UniProt P08684). The experiment in a line: Inhibition of recombinant human CYP3A4. It is filed as ADME.
In experiment [4] the test system is Mus musculus. Kind of experiment: Cardioprotective activity in C57BL/6 mouse model of LAD coronary artery ligation-induced myocardial infarction assessed as reduction in LV chamber area at 100 mg/kg, po and measured after 28 days. The format is functional, organism-based. To be noted: time 28.0 day. Put shortly:
(§2)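 Male C57BL/6 mice (10-12 weeks) underwent permanent LAD ligation. Captopril was given in drinking water (~100 mg/kg/day). Endpoints were taken at 28 days post-MI, with histomorphometry of LV cross sections for scar length.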

The subject of experiment [5] is Mus musculus. Kind of experiment: Cardioprotective activity in C57BL/6 mouse model of LAD coronary artery ligation-induced myocardial infarction assessed as reduction in heart weight at 100 mg/kg, po and measured after 28 days. The format is functional, organism-based. To be noted: time 28.0 day. Put shortly:
as §2

Experiment [6] concerns Mus musculus. The experiment in a line: Cardioprotective activity in C57BL/6 mouse model of LAD coronary artery ligation-induced myocardial infarction assessed as reduction in scar length at 0.3 mg/kg, po and measured after 28 days relative to control. The format is functional, organism-based. To be noted: time 28.0 day. Put shortly: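 Male C57BL/6 mice (10-12 weeks) underwent permanent LAD ligation under ketamine/xylazine, with shams having an untightened suture. Compound (0.3 mg/kg/d) or vehicle was given by oral gavage once daily (5 mL/kg) from post-MI day 4 for 24 days. Endpoints were taken at 28 days post-MI; scar length was quantified from LV cross sections.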

Structures are written as SMILES. pEC50, pIC50: −log10 of the molar value. Activity calls are given as the source filed them. The rule behind the calls is not given here.

Cytochrome P450 3A4, sequence (P08684 whole entry): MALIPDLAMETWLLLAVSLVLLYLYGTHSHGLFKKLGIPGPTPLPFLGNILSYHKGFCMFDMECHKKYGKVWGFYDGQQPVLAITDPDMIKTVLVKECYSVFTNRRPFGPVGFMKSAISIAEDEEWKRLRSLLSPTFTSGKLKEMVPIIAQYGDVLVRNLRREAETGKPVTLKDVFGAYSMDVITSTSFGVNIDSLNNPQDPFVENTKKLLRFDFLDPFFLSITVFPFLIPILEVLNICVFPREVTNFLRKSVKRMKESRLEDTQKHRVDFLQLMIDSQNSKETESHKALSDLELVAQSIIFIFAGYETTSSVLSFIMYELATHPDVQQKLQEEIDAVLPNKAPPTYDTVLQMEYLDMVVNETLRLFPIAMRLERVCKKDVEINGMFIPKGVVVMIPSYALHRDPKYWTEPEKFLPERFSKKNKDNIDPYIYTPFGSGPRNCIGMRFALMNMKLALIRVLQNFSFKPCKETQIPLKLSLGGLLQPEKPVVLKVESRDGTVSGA

As a reminder, the pEC50 is −log10 of the EC50, conventionally taken in molar units. The low end stands for a high EC50, the high end for a low EC50. On fMet-Leu-Phe receptor, `COc1cc(F)c([C@@H]2CNC(=O)[C@H]2NC(=O)Nc2ccc(F)cc2)cc1F` gave a pEC50 of 7.77.
In the case of `COc1ccc(CCNC(=O)Nc2ccc(Cl)cc2)cc1`, the pEC50 in experiment [1] is 6.00.
Take `O=C(Nc1ccc(F)cc1)N[C@@H]1C(=O)NC[C@H]1c1ccc(Cl)cc1F`: the pEC50 is 8.51 in experiment [1] and 7.54 at fMet-Leu-Phe receptor.
Molecule `COc1cc(F)c([C@@H]2CNC(=O)[C@H]2NC(=O)Nc2ccccc2F)c(F)c1` gave a pEC50 in experiment [1] of 7.37.
The molecule `COc1cc(F)c([C@@H]2CNC(=O)[C@H]2NC(=O)Nc2cc(C)ns2)c(F)c1` gave a pEC50 on fMet-Leu-Phe receptor of 6.54.
In turn, `COc1cc(F)c([C@@H]2CNC(=O)[C@H]2NC(=O)Nc2ncc(Cl)s2)c(F)c1` gave a pEC50 in experiment [1] of 8.72.
The inhibition in vivo is how much of the control response was suppressed. As usually defined, the pIC50 is −log10 of the IC50, conventionally taken in molar units. On to `COc1cc(F)c([C@@H]2CNC(=O)[C@H]2NC(=O)Nc2ccc(F)cc2)c(F)c1`, for which the results for the negative-log EC50 (pEC50) (in experiment [1]; on fMet-Leu-Phe receptor; in experiment [2]) were 9.85, 6.55 and 8.82, respectively. Further, the inhibition in vivo at 1 mg/kg in experiment [3] stood at 97%. Moreover, at Cytochrome P450 3A4, the pIC50 was less than 4.70.
For the molecule `COc1cc(F)c([C@@H]2CNC(=O)[C@H]2NC(=O)Nc2ccc(Cl)c(O)c2)c(F)c1`, the negative logarithm of the EC50 (pEC50) is 10.30 in experiment [1] and 7.40 on fMet-Leu-Phe receptor.
In experiment [1], `COc1ccc([C@@H]2CCNC(=O)[C@H]2NC(=O)Nc2ccc(Cl)cc2)cc1` (racemic) had a negative-log EC50 (pEC50) of 9.96.
`COc1cc(F)c([C@@H]2CNC(=O)[C@H]2NC(=O)Nc2ccc(Cl)s2)c(F)c1`: the pEC50 is 5.92 at fMet-Leu-Phe receptor and 8.85 in experiment [2]. Further, in experiment [3], the inhibition in vivo at 1 mg/kg came to 84%. Moreover, at Cytochrome P450 3A4, the pIC50 is 5.25.
Regarding `COc1ccc([C@@H]2CNC(=O)[C@H]2NC(=O)Nc2ccc(F)cc2)cc1F`, the pEC50 in experiment [1] was 9.05.
Still for that read-out and setting: as for `CNc1cc(F)c([C@@H]2CNC(=O)[C@H]2NC(=O)Nc2ccc(F)cc2)c(F)c1`, the figure is 8.85; as for `COc1ccc(CC(CO)NC(=O)Nc2ccc(Cl)cc2)cc1` (racemic), 8.17; as for `COc1ccc([C@@H]2CNC(=O)[C@H]2NC(=O)Nc2ccc(F)cc2)c(C)c1`, 8.80.
Take `COc1cc(F)c([C@@H]2CNC(=O)[C@H]2NC(=O)Nc2ccc(F)c(F)c2)c(F)c1`: the pEC50 is 6.09 at fMet-Leu-Phe receptor and 8.07 in experiment [2]. The inhibition in vivo at 1 mg/kg in experiment [3] was 4.9%. Besides, the pIC50 on Cytochrome P450 3A4 is less than 4.70.
In turn, `COc1ccc(CC(NC(=O)Nc2ccc(Cl)cc2)C(=O)O)cc1` (racemic) showed a pEC50 in experiment [1] of 7.51.
The molecule `COc1cc(F)c([C@@H]2CNC(=O)[C@H]2NC(=O)Nc2ccc(Cl)cn2)c(F)c1` gave a pEC50 in experiment [1] of 8.35.
Turning to `N#Cc1cc(F)c([C@@H]2CNC(=O)[C@H]2NC(=O)Nc2ccc(F)cc2)c(F)c1`, the pEC50 is 8.01 in experiment [1] and 4.40 at fMet-Leu-Phe receptor.
The molecule `COc1ccc([C@@H]2CNC(=O)[C@@H]2NC(=O)Nc2ccc(Cl)cc2)cc1` (racemic) had a pEC50 in experiment [1] of 9.04.
In the case of `COc1ccc(CC(NC(=O)Nc2ccc(Cl)cc2)C(N)=O)cc1` (racemic), the pEC50 is 8.44 in experiment [1] and less than 5.00 at fMet-Leu-Phe receptor.
For `COc1cc(F)c([C@@H]2CNC(=O)[C@H]2NC(=O)Nc2ccc(Br)cc2)c(F)c1`, in that order: 9.72 and 7.02.
Turning to `COc1ccc([C@@H]2CNC(=O)[C@H]2NC(=O)Nc2ccc(F)cc2)c(Cl)c1`, the pEC50 in experiment [1] is 8.40.
For `COc1cc(F)c([C@@H]2CNC(=O)[C@H]2NC(=O)Nc2cc3ccccc3s2)c(F)c1`, the pEC50 at fMet-Leu-Phe receptor is 5.52.
As for `COc1ccc([C@@H]2NC(=O)[C@@H]2NC(=O)Nc2ccc(Cl)cc2)cc1` (racemic), the negative-log EC50 (pEC50) is 7.92 in experiment [1] and less than 5.00 at fMet-Leu-Phe receptor.
Regarding `C[C@H](CS)C(=O)N1CCC[C@H]1C(=O)O`, the result in the experiment on Mus musculus [4] and in the experiment with Mus musculus [5] was Active. For the same molecule, in the experiment on Mus musculus [6], the result was inactive.
For the molecule `COc1ccc([C@H]2CNC(=O)[C@@H]2NC(=O)Nc2ccc(Cl)cc2)cc1`, in experiment [1], the pEC50 is 7.47.
Molecule `COc1ccc([C@@H]2CNC(=O)[C@H]2NC(=O)Nc2ccc(Cl)cc2)cc1` had a negative-log EC50 (pEC50) in experiment [1] of 10.04.
Regarding `COc1ccc(C2CNC(=O)C2NC(=O)Nc2ccc(Cl)cc2)cc1` (single isomer, unassigned; (-)), in experiment [1], the negative-log EC50 (pEC50) is 8.34.
`COc1cc(F)c([C@@H]2CNC(=O)[C@H]2NC(=O)Nc2ccc(Cl)cc2)c(F)c1` showed a pEC50 at fMet-Leu-Phe receptor of 6.92.
For `COc1cc(F)c([C@@H]2CNC(=O)[C@H]2NC(=O)Nc2ccc(C)c(O)c2)c(F)c1`, the pEC50 in experiment [1] is 10.11; at fMet-Leu-Phe receptor it was 6.00; in experiment [2], 9.20. Also, in experiment [3], the inhibition in vivo at 1 mg/kg was 55%. Moreover, the pIC50 on Cytochrome P450 3A4 was less than 4.70.
`COc1ccc([C@@H]2NC(=O)[C@H]2NC(=O)Nc2ccc(Cl)cc2)cc1` (racemic): the pEC50 is less than 7.00 in experiment [1] and less than 5.00 at fMet-Leu-Phe receptor.
Molecule `COc1cnc([C@@H]2CNC(=O)[C@H]2NC(=O)Nc2ccc(F)cc2)c(F)c1` showed a pEC50 at fMet-Leu-Phe receptor of 6.72.
Turning to `COc1ccc(CC(C)NC(=O)Nc2ccc(Cl)cc2)cc1` (racemic), in experiment [1], the pEC50 is 7.64.
Same read-out and setting: with `COc1ccc(C2CNC(=O)C2NC(=O)Nc2ccc(Cl)cc2)cc1` (single isomer, unassigned; (+)) the figure was 9.05; with `COc1ccc([C@@H]2CNC(=O)[C@H]2NC(=O)Nc2ccc(F)cc2)cc1`, 10.07; with `CCc1cc(F)c([C@@H]2CNC(=O)[C@H]2NC(=O)Nc2ccc(F)cc2)c(F)c1`, 8.24.
On to `COc1ccc([C@@H]2CNC(=O)[C@H]2NC(=O)Nc2ccc(Cl)cc2)cc1` (racemic), for which the pEC50 in experiment [1] was 9.74.
At fMet-Leu-Phe receptor, `COc1cc(F)c([C@@H]2CNC(=O)[C@H]2NC(=O)Nc2cccc(F)c2)c(F)c1` gave a pEC50 of 5.77.
In the case of `COc1cc(F)c([C@@H]2CNC(=O)[C@H]2NC(=O)Nc2ccc(C#N)cc2)c(F)c1`, the pEC50 on fMet-Leu-Phe receptor is 6.46.
`COc1cc(F)c([C@@H]2CNC(=O)[C@H]2NC(=O)Nc2ccc(C)cc2)c(F)c1` had a pEC50 in experiment [1] of 8.70.
In turn, `CCOc1cc(F)c([C@@H]2CNC(=O)[C@H]2NC(=O)Nc2ccc(F)cc2)c(F)c1` gave a pEC50 in experiment [1] of 7.85.
With `COc1cc(F)c([C@@H]2CNC(=O)[C@H]2NC(=O)Nc2ccc(F)c(O)c2)c(F)c1`, the pEC50 was 10.06 in experiment [1] and 7.14 at fMet-Leu-Phe receptor.

These data come from ChEMBL document CHEMBL4725241, “Discovery of BMS-986235/LAR-1219: A Potent Formyl Peptide Receptor 2 (FPR2) Selective Agonist for the Prevention of Heart Failure” (J Med Chem, 2020).
